Measurements from ChEMBL document CHEMBL4052823, “Extra Sugar on Vancomycin: New Analogues for Combating Multidrug-Resistant Staphylococcus aureus and Vancomycin-Resistant Enterococci” (J Med Chem, 2018).
Converted amounts (≈) assume the structure as drawn.

Experiments:
Staphylococcus aureus [1] = assay: Antibacterial activity against healthcare-associated methicillin-resistant/vancomycin-intermediate Staphylococcus aureus Mu50 after 24 hrs by broth microdilution method; assay type: functional; conditions: Mu50, 24 h
Summary of the method: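 Broth microdilution in cation-adjusted Mueller-Hinton II broth. DMSO stocks were diluted in broth and twofold serially from 128 to 0.0625 μg/mL or lower. Each well was inoculated with ~10^5 CFU of exponential-phase bacteria and incubated at 37 °C for 24 h. MIC was the lowest concentration giving complete growth inhibition, read per CLSI. Growth controls contained broth plus DMSO.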

Staphylococcus aureus [2] = assay: Antibacterial activity against vancomycin/methicillin-susceptible Staphylococcus aureus Newman […] after 24 hrs by broth microdilution method; assay type: functional
Summary of the method: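 Broth microdilution in cation-adjusted Mueller-Hinton II broth. […] Each well received ~10^5 CFU of exponential-phase bacteria and was incubated at 37 °C for 24 h. MIC was taken as the lowest concentration giving complete growth inhibition, interpreted per CLSI.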

CCCCCCCCCCNCCN[C@@]1(C)C[C@H](O[C@H]2[C@H](Oc3c4cc5cc3Oc3ccc(cc3Cl)[C@@H](O)[C@@H](NC(=O)[C@@H](CC(C)C)NC)C(=O)N[C@@H](CC(N)=O)C(=O)N[C@H]5C(=O)N[C@H]3C(=O)N[C@H](C(=O)N[C@H](C(=O)O)c5cc(O)c(CNCCO[C@H]6O[C@H](CO)[C@@H](O)[C@H](O)[C@@H]6O)c(O)c5-c5cc3ccc5O)[C@H](O)c3ccc(c(Cl)c3)O4)O[C@H](CO)[C@@H](O)[C@@H]2O)O[C@@H](C)[C@H]1O
MIC90 (Staphylococcus aureus [1]): 2 µg/mL (≈ 1.07 µM) | MIC90 (Staphylococcus aureus [2]): 1 µg/mL (≈ 0.535 µM)

CCCCCCCCCCNCCN[C@@]1(C)C[C@H](O[C@H]2[C@H](Oc3c4cc5cc3Oc3ccc(cc3Cl)[C@@H](O)[C@@H](NC(=O)[C@@H](CC(C)C)NC)C(=O)N[C@@H](CC(N)=O)C(=O)N[C@H]5C(=O)N[C@H]3C(=O)N[C@H](C(=O)N[C@H](C(=O)O)c5cc(O)c(CNCCO[C@@H]6O[C@H](CO)[C@@H](O)[C@H](O)[C@H]6O)c(O)c5-c5cc3ccc5O)[C@H](O)c3ccc(c(Cl)c3)O4)O[C@H](CO)[C@@H](O)[C@@H]2O)O[C@@H](C)[C@H]1O
MIC90 (Staphylococcus aureus [1]): 16 µg/mL (≈ 8.57 µM) | MIC90 (Staphylococcus aureus [2]): 4 µg/mL (≈ 2.14 µM)

CCCCCCCCCC(=O)N[C@@]1(C)C[C@H](O[C@H]2[C@H](Oc3c4cc5cc3Oc3ccc(cc3Cl)[C@@H](O)[C@@H](NC(=O)[C@@H](CC(C)C)NC)C(=O)N[C@@H](CC(N)=O)C(=O)N[C@H]5C(=O)N[C@H]3C(=O)N[C@H](C(=O)N[C@H](C(=O)O)c5cc(O)c(CNCCCNC(=O)[C@H](O)[C@@H](O)[C@H](O)[C@H](O)CO)c(O)c5-c5cc3ccc5O)[C@H](O)c3ccc(c(Cl)c3)O4)O[C@H](CO)[C@@H](O)[C@@H]2O)O[C@@H](C)[C@H]1O
MIC90 (Staphylococcus aureus [1]): 64 µg/mL (≈ 34.3 µM) | MIC90 (Staphylococcus aureus [2]): 32 µg/mL (≈ 17.1 µM)

CN[C@H](CC(C)C)C(=O)N[C@H]1C(=O)N[C@@H](CC(N)=O)C(=O)N[C@H]2C(=O)N[C@H]3C(=O)N[C@H](C(=O)N[C@H](C(=O)O)c4cc(O)c(CNCCCNC(=O)[C@H](O)[C@@H](O)[C@H](O)[C@H](O)CO)c(O)c4-c4cc3ccc4O)[C@H](O)c3ccc(c(Cl)c3)Oc3cc2cc(c3O[C@@H]2O[C@H](CO)[C@@H](O)[C@H](O)[C@H]2O[C@H]2C[C@](C)(NCc3ccc(OCc4cccc(-c5ccccc5)c4C)c(Cl)c3)[C@H](O)[C@H](C)O2)Oc2ccc(cc2Cl)[C@H]1O
MIC90 (Staphylococcus aureus [1]): 1 µg/mL (≈ 0.492 µM) | MIC90 (Staphylococcus aureus [2]): 0.5 µg/mL (≈ 0.246 µM)

CCCCCCCCCCC(=O)N[C@@]1(C)C[C@H](O[C@H]2[C@H](Oc3c4cc5cc3Oc3ccc(cc3Cl)[C@@H](O)[C@@H](NC(=O)[C@@H](CC(C)C)NC)C(=O)N[C@@H](CC(N)=O)C(=O)N[C@H]5C(=O)N[C@H]3C(=O)N[C@H](C(=O)N[C@H](C(=O)O)c5cc(O)c(CNCCCNC(=O)[C@H](O)[C@@H](O)[C@H](O)[C@H](O)CO)c(O)c5-c5cc3ccc5O)[C@H](O)c3ccc(c(Cl)c3)O4)O[C@H](CO)[C@@H](O)[C@@H]2O)O[C@@H](C)[C@H]1O
MIC90 (Staphylococcus aureus [1]): 32 µg/mL (≈ 17 µM) | MIC90 (Staphylococcus aureus [2]): 16 µg/mL (≈ 8.5 µM)

CCCCCCCCCN[C@@]1(C)C[C@H](O[C@H]2[C@H](Oc3c4cc5cc3Oc3ccc(cc3Cl)[C@@H](O)[C@@H](NC(=O)[C@@H](CC(C)C)NC)C(=O)N[C@@H](CC(N)=O)C(=O)N[C@H]5C(=O)N[C@H]3C(=O)N[C@H](C(=O)N[C@H](C(=O)O)c5cc(O)c(CNCCCNC(=O)[C@H](O)[C@@H](O)[C@H](O)[C@H](O)CO)c(O)c5-c5cc3ccc5O)[C@H](O)c3ccc(c(Cl)c3)O4)O[C@H](CO)[C@@H](O)[C@@H]2O)O[C@@H](C)[C@H]1O
MIC90 (Staphylococcus aureus [1]): 2 µg/mL (≈ 1.09 µM) | MIC90 (Staphylococcus aureus [2]): 0.5 µg/mL (≈ 0.272 µM)

CCc1ccc(CN[C@@]2(C)C[C@H](O[C@H]3[C@H](Oc4c5cc6cc4Oc4ccc(cc4Cl)[C@@H](O)[C@@H](NC(=O)[C@@H](CC(C)C)NC)C(=O)N[C@@H](CC(N)=O)C(=O)N[C@H]6C(=O)N[C@H]4C(=O)N[C@H](C(=O)N[C@H](C(=O)O)c6cc(O)c(CNCCCNC(=O)[C@H](O)[C@@H](O)[C@H](O)[C@H](O)CO)c(O)c6-c6cc4ccc6O)[C@H](O)c4ccc(c(Cl)c4)O5)O[C@H](CO)[C@@H](O)[C@@H]3O)O[C@@H](C)[C@H]2O)cc1
MIC90 (Staphylococcus aureus [1]): 8 µg/mL (≈ 4.37 µM) | MIC90 (Staphylococcus aureus [2]): 4 µg/mL (≈ 2.18 µM)

CCCCCCCCCCNCCN[C@@]1(C)C[C@H](O[C@H]2[C@H](Oc3c4cc5cc3Oc3ccc(cc3Cl)[C@@H](O)[C@@H](NC(=O)[C@@H](CC(C)C)NC)C(=O)N[C@@H](CC(N)=O)C(=O)N[C@H]5C(=O)N[C@H]3C(=O)N[C@H](C(=O)N[C@H](C(=O)O)c5cc(O)c(CNCCCNC(=O)[C@H](O)[C@@H](O)[C@H](O[C@@H]6O[C@H](CO)[C@H](O)[C@H](O)[C@H]6O)[C@H](O)CO)c(O)c5-c5cc3ccc5O)[C@H](O)c3ccc(c(Cl)c3)O4)O[C@H](CO)[C@@H](O)[C@@H]2O)O[C@@H](C)[C@H]1O
MIC90 (Staphylococcus aureus [1]): 1 µg/mL (≈ 0.486 µM) | MIC90 (Staphylococcus aureus [2]): 0.25 µg/mL (≈ 0.121 µM)

CCCCCCCCCN[C@@]1(C)C[C@H](O[C@H]2[C@H](Oc3c4cc5cc3Oc3ccc(cc3Cl)[C@@H](O)[C@@H](NC(=O)[C@@H](CC(C)C)NC)C(=O)N[C@@H](CC(N)=O)C(=O)N[C@H]5C(=O)N[C@H]3C(=O)N[C@H](C(=O)N[C@H](C(=O)O)c5cc(O)c(CNCCO)c(O)c5-c5cc3ccc5O)[C@H](O)c3ccc(c(Cl)c3)O4)O[C@H](CO)[C@@H](O)[C@@H]2O)O[C@@H](C)[C@H]1O
MIC90 (Staphylococcus aureus [1]): 0.5 µg/mL (≈ 0.303 µM) | MIC90 (Staphylococcus aureus [2]): 0.12 µg/mL (≈ 0.0728 µM)

CN[C@H](CC(C)C)C(=O)N[C@H]1C(=O)N[C@@H](CC(N)=O)C(=O)N[C@H]2C(=O)N[C@H]3C(=O)N[C@H](C(=O)N[C@H](C(=O)O)c4cc(O)c(CNCCCNC(=O)[C@H](O)[C@@H](O)[C@H](O)[C@H](O)CO)c(O)c4-c4cc3ccc4O)[C@H](O)c3ccc(c(Cl)c3)Oc3cc2cc(c3O[C@@H]2O[C@H](CO)[C@@H](O)[C@H](O)[C@H]2O[C@H]2C[C@](C)(NCc3ccc(-c4ccncc4)cc3)[C@H](O)[C@H](C)O2)Oc2ccc(cc2Cl)[C@H]1O
MIC90 (Staphylococcus aureus [1]): 4 µg/mL (≈ 2.13 µM) | MIC90 (Staphylococcus aureus [2]): 1 µg/mL (≈ 0.532 µM)

CCCCCCc1ccc(CN[C@@]2(C)C[C@H](O[C@H]3[C@H](Oc4c5cc6cc4Oc4ccc(cc4Cl)[C@@H](O)[C@@H](NC(=O)[C@@H](CC(C)C)NC)C(=O)N[C@@H](CC(N)=O)C(=O)N[C@H]6C(=O)N[C@H]4C(=O)N[C@H](C(=O)N[C@H](C(=O)O)c6cc(O)c(CNCCCNC(=O)[C@H](O)[C@@H](O)[C@H](O)[C@H](O)CO)c(O)c6-c6cc4ccc6O)[C@H](O)c4ccc(c(Cl)c4)O5)O[C@H](CO)[C@@H](O)[C@@H]3O)O[C@@H](C)[C@H]2O)cc1
MIC90 (Staphylococcus aureus [1]): 0.5 µg/mL (≈ 0.265 µM) | MIC90 (Staphylococcus aureus [2]): 0.12 µg/mL (≈ 0.0636 µM)

CCCCCOc1ccc(CN[C@@]2(C)C[C@H](O[C@H]3[C@H](Oc4c5cc6cc4Oc4ccc(cc4Cl)[C@@H](O)[C@@H](NC(=O)[C@@H](CC(C)C)NC)C(=O)N[C@@H](CC(N)=O)C(=O)N[C@H]6C(=O)N[C@H]4C(=O)N[C@H](C(=O)N[C@H](C(=O)O)c6cc(O)c(CNCCCNC(=O)[C@H](O)[C@@H](O)[C@H](O)[C@H](O)CO)c(O)c6-c6cc4ccc6O)[C@H](O)c4ccc(c(Cl)c4)O5)O[C@H](CO)[C@@H](O)[C@@H]3O)O[C@@H](C)[C@H]2O)cc1
MIC90 (Staphylococcus aureus [1]): 2 µg/mL (≈ 1.06 µM) | MIC90 (Staphylococcus aureus [2]): 1 µg/mL (≈ 0.529 µM)

CN[C@H](CC(C)C)C(=O)N[C@H]1C(=O)N[C@@H](CC(N)=O)C(=O)N[C@H]2C(=O)N[C@H]3C(=O)N[C@H](C(=O)N[C@H](C(=O)O)c4cc(O)c(CN[C@H]5C(O)O[C@H](CO)[C@H](O)[C@@H]5O)c(O)c4-c4cc3ccc4O)[C@H](O)c3ccc(c(Cl)c3)Oc3cc2cc(c3O[C@@H]2O[C@H](CO)[C@@H](O)[C@H](O)[C@H]2O[C@H]2C[C@](C)(NCc3ccc(C#C[Si](C)(C)C)cc3)[C@H](O)[C@H](C)O2)Oc2ccc(cc2Cl)[C@H]1O (stereo partly specified)
MIC90 (Staphylococcus aureus [1]): 2 µg/mL (≈ 1.09 µM) | MIC90 (Staphylococcus aureus [2]): 0.5 µg/mL (≈ 0.274 µM)
